Assay results taken from PubChem BioAssay.
Inconclusive results are not listed.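 Rule for the calls, unless noted: active = viability at or below 27.92% in each of two runs, the all-compound median minus 4 SD; inconclusive = no clear call, values can overlap the other calls; inactive = the rest.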

Legend:
[1] = S. cerevisiae growth inhibition in permissive medium (OD615), pilot counter-assay for S. cerevisiae lifespan shortening project, permissive growth control (AID 705;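 active = growth inhibition above 25% in both replicates, a cutoff set 3 SD above the mean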); settings: OD615, 24 h, at 10 µM, hits give high values
How it was run: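 System: Engineered DeaD yeast | Buffer or medium: SC raffinose/galactose permissive medium | Incubation: Cells pre-grown 4 h, then 24 h compound exposure, 30 °C humidified | Measured by: Absorbance (optical density) at 615 nm | Read-out: Reduction in yeast growth (OD615)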

[2] = S. cerevisiae growth inhibition in restrictive medium, OD615, pilot screen, restrictive growth control, yeast lifespan reduction project (AID 706;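 active = growth inhibition above a set limit, 3 SD over mean compound inhibition, in both replicates, cut at about 43% in these data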;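 note: modified DeaD lifespan yeast strain shifted to restrictive glucose medium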); settings: OD615, 48 h, at 10 µM, hits give high values
How it was run: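 Material: modified S. cerevisiae; Medium: glucose-based CSMM-D restrictive medium; Compound dosing: one concentration, 10 µM final, 0.25% DMSO; Incubation: 48 h compound exposure at 30 °C; Measured by: OD615.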

[3] = doxorubicin toxicity protection in MRP-1 cells – H69AR cells, CellTiter-Glo, duplicate, MRP-1 activator project, pilot screen (AID 807;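 active = viability increase at or above a cutoff of the median across tested compounds plus 3 SD, cut at about 8.5% in these data, passing the limit was not always enough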;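 note: compound pretreatment 18-22 h then 72 h combined with doxorubicin; 0% = doxorubicin alone and 100% = vehicle without doxorubicin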); settings: H69AR viability with doxorubicin, CellTiter-Glo luminescence; at 10 µM; hits give high values
[4] = viability of HCT116 without oncogenic beta-catenin – human colon tumor cells, pilot screen (AID 823;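 active = cell viability at or below a set limit in both duplicate runs, the limit being the all-compound median minus 4 SD, cut at about 23% in these data, passing the limit was not always enough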;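 note: 0% = wells killed by 20 µM Hyamine and 100% = untreated DMSO cell wells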); settings: HCT116 beta-catenin knockout viability, CellTiter-Glo, 60 h; at 10 µM; hits give low values
[5] = viability of PTEN-null HCT116 cells – cell-based, HCT116 clonal line, CellTiter-Glo, pilot screen (AID 824); settings: HCT116 PTEN-deleted viability, 60 h, at 10 µM, hits give low values;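 note: 0% = 20 µM Hyamine control and 100% = vehicle cell control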
[6] = RAM pathway blockade in budding yeast – dse1pr::URA3 reporter, 5-FOA selection, pilot screen (AID 869;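 active = inhibition over a set limit, the all-compound mean plus 3 SD, in both replicate runs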;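 note: 0% = DMSO wells with no growth and 100% = 10 µM 1-NA-PP1 with full growth; RAM network block rescues cells from 5-FOA so hits raise OD615 growth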); settings: S. cerevisiae dse1pr::URA3 5-FOA growth, OD615, 2 d; at 10 µM; hits give high values; strain carries analog-sensitive mutant Cbk1 kinase
[7] = RAM signaling pathway blockade in yeast – S. cerevisiae, Pdr1DBD-CYC8 efflux-inhibited sensitized strain, primary screen (AID 1298;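 active = RAM network inhibition above 8.4% in each of two replicates, 3 SD over the compound average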;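 note: 0% = DMSO untreated cells without growth and 100% = 10 µM 1-NA-PP1 full growth; higher means more yeast growth rescued from 5-FOA killing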); settings: S. cerevisiae cbk1-as DSE1-URA3 strain, 5-FOA growth OD615, 2 d; at 50 µM; hits give high values

Cn1c(=O)oc2cc(S(=O)(=O)N3CCC(N4CCCCC4)CC3)ccc21
inactive: growth inhibition [1] -15.8% | growth inhibition [2] -13.1% | viability increase [3] -1.67% | viability [4] 98.7% | viability [5] 93% | inhibition [6] -0.02% | RAM network inhibition [7] 1.06%

CCOc1ccc(N(CC(=O)Nc2ccc(C)cc2)S(=O)(=O)c2c(C)noc2C)cc1
inactive: growth inhibition [1] -18.5% | growth inhibition [2] -19.6% | viability increase [3] -3.45% | viability [4] 79.4% | viability [5] 67.4% | inhibition [6] 1.29% | RAM network inhibition [7] 4.04%

Cc1ccc(CNC(=O)c2ccc(Br)o2)cc1
inactive: growth inhibition [1] -14.5% | growth inhibition [2] -1.29% | viability increase [3] -0.67% | viability [4] 96.9% | viability [5] 98.1% | inhibition [6] 0.885% | RAM network inhibition [7] 3.41%

COCCNC(=O)CN1C(=O)CC(C)(C)S(=O)(=O)c2ccccc21
inactive: growth inhibition [1] -2.02% | growth inhibition [2] -10.2% | viability increase [3] 1.42% | viability [4] 109% | viability [5] 101% | inhibition [6] 0.31% | RAM network inhibition [7] -0.36%

CCOc1ccc(CCNC(=O)c2nnc(Cc3ccc(F)cc3)o2)cc1OCC
inactive: growth inhibition [1] -5.33% | growth inhibition [2] 7.65% | viability increase [3] -2.55% | viability [4] 103% | viability [5] 95.2% | inhibition [6] 1.5% | RAM network inhibition [7] 5.06%

CC1CCCC(C)N1CCCNC(=O)Cn1cc2c(n1)CCCC2 (centres undefined)
inactive: growth inhibition [1] 9.32% | growth inhibition [2] 6.46% | viability increase [3] -1.41% | viability [4] 95.7% | viability [5] 92.5% | inhibition [6] -0.06% | RAM network inhibition [7] 6.61%

COc1ccc(C)cc1Nc1cc(C)nc2ncnn12
inactive: growth inhibition [1] -7.14% | growth inhibition [2] 0.405% | viability increase [3] -4.44% | viability [4] 95.1% | viability [5] 88.9% | inhibition [6] 1.28% | RAM network inhibition [7] -1.57%

O=C1c2ccccc2NC(c2ccc3c(c2)OCCO3)N1c1ccc2c(c1)OCCO2 (centres undefined)
inactive: growth inhibition [1] -5.15% | growth inhibition [2] 6.69% | viability increase [3] -2.17% | viability [4] 90.5% | viability [5] 79.5% | inhibition [6] 0.615% | RAM network inhibition [7] 0.98%

COC(=O)c1sccc1NC(=O)c1ccc(Br)o1
inactive: growth inhibition [1] 12.1% | growth inhibition [2] 11.3% | viability increase [3] -6.77% | viability [4] 78.5% | viability [5] 72.2% | inhibition [6] 2.2% | RAM network inhibition [7] 7.41%

CCCc1nc(SCC(=O)Nc2cc(C)on2)c2c(=O)n(C)c(=O)n(C)c2n1
inactive: growth inhibition [1] 4.81% | growth inhibition [2] 4.73% | viability increase [3] -1.05% | viability [4] 97.1% | viability [5] 93% | inhibition [6] 3.88% | RAM network inhibition [7] 4.78%

CCNc1nc(NCC)nc(-n2nc(C)cc2C)n1
inactive: growth inhibition [1] 4.27% | growth inhibition [2] 4.28% | viability increase [3] -0.22% | viability [4] 100% | viability [5] 103% | inhibition [6] 0.2% | RAM network inhibition [7] 0.75%

O=c1[nH]cnc2c1sc(=S)n2-c1ccccc1
inactive: growth inhibition [1] 10.2% | growth inhibition [2] 29.8% | viability increase [3] -0.17% | viability [4] 101% | viability [5] 97.1% | inhibition [6] 1.87% | RAM network inhibition [7] 8.71%

CN(Cc1ccccc1)C(=O)CCS(=O)(=O)c1ccc2c(c1)n(C)c(=O)c(=O)n2C
inactive: growth inhibition [1] -4.66% | growth inhibition [2] -4.58% | viability increase [3] 0.66% | viability [4] 95.7% | viability [5] 100% | inhibition [6] 1.23% | RAM network inhibition [7] 4.6%

COc1ccc(CCNC(=O)Cc2cc(=O)[nH]c(=O)[nH]2)cc1OC
inactive: growth inhibition [1] 6.42% | growth inhibition [2] 3% | viability increase [3] -0.97% | viability [4] 96.7% | viability [5] 97.6% | inhibition [6] 1.35% | RAM network inhibition [7] 1.23%

O=C(NCc1ccc2c(c1)OCO2)c1cc2c(s1)CSC2
inactive: growth inhibition [1] -4.81% | growth inhibition [2] 3.8% | viability increase [3] -1.75% | viability [4] 99.2% | viability [5] 95.5% | inhibition [6] 1.75% | RAM network inhibition [7] 0.94%

COC(=O)c1ccc(C2c3c(oc4ccccc4c3=O)C(=O)N2CCCN2CCOCC2)cc1 (centres undefined)
inactive: growth inhibition [1] -2.57% | growth inhibition [2] -3.54% | viability increase [3] -4.63% | viability [4] 87.6% | viability [5] 82.9% | inhibition [6] 0.54% | RAM network inhibition [7] 0.48%

CCOc1ccc(NC(=O)N(CCN(C)C)C(C)c2ccncc2)cc1 (centres undefined)
inactive: growth inhibition [1] 2.97% | growth inhibition [2] 4.26% | viability increase [3] -1.59% | viability [4] 85.6% | viability [5] 90.2% | inhibition [6] 1.05% | RAM network inhibition [7] 1.38%
